Data reported in ChEMBL document CHEMBL5252539, “In vitro biological evaluation of new antimycobacterial salicylanilide-tuftsin conjugates” (Eur J Med Chem, 2017).
In brackets after ≈: the same amount, converted by molar mass. Activity calls are given as the source filed them. The rule behind the calls is not given here. *1 amine or outer side, *2 acyl side, *3 side chain or, on linkers, in order; H or OH if unused. Where a SMILES comes first, the peptide text is derived from it. [ ]: non-standard residue; d: D form. The star is where a group is joined. X2 = C/C(=N\OCC(=O)*)c1ccc(NC(=O)c2cc(Br)ccc2O)cc1; X1 = C/C(=N\OCC(=O)[*:2])c1ccc(N[*:1])cc1; Benzoyl(5-Br-2-OH) = O=C(c1cc(Br)ccc1O)*; X3 = O=C(c1cc(Cl)ccc1O)*; Butyryl = CCCC(=O)*

Columns and labels:
[1] = test system: MONO-MAC-6; assay: Cytostatic activity against human MONO-MAC-6 cells assessed as reduction in cell viability incubated for 24 hrs by MTT assay; format: functional, cell-based; details: MONO-MAC-6, 24 h
Summary of the method: (§1)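 MTT viability assay after 24 h exposure of MonoMac6 human monocytic cells or HepG2 human hepatocellular carcinoma cells. Top concentration 200 μM. IC50 taken from dose-response curves as the concentration reducing viability to 50% of maximal.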

[2] = test system: HepG2; assay: Cytostatic activity against human HepG2 cells assessed as reduction in cell viability incubated for 24 hrs by MTT assay; format: functional, cell-based; details: HepG2, 24 h; summary of the method: as §1
[3] = Selectivity index, ratio of IC50 for cytostatic activity against human MONO-MAC-6 cells to MIC for antimycobacterial activity against Mycobacterium tuberculosis H37Rv ATCC 27294; format: toxicity, cell-based; details: read-out: Selectivity Index
Summary of the method: (§2)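 MTT assay on MonoMac6 or HepG2 cells after 24 h exposure, top concentration 200 µM. SI = IC50 (µM)/MIC (µM) against H37Rv from the 4-week Sula medium assay.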

[4] = Selectivity index, ratio of IC50 for cytostatic activity against human HepG2 cells to MIC for antimycobacterial activity against Mycobacterium tuberculosis H37Rv ATCC 27294; format: toxicity, cell-based; details: read-out: Selectivity Index; summary of the method: as §2
[5] = Stability in rat liver lysosomal homogenate assessed as drug degradation at 50 uM and measured upto 24 hrs by HPLC-MS analysis; format: ADME, subcellular, Lysosome; details: tissue homogenate
Summary of the method: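 Conjugates incubated in rat liver lysosomal homogenate. Reaction mixtures sampled at 5 min, 1 h, 2 h, 4 h, 8 h and 24 h and analysed by HPLC-MS (chromatograms and mass spectra) to identify intact conjugate, fragments and cleavage sites.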

[6] = test system: Mycobacterium tuberculosis; assay: Antimycobacterial activity against Mycobacterium tuberculosis H37Rv ATCC 27294 assessed as reduction in bacterial growth after 28 days by serial dilution method; format: functional; details: H37Rv ATCC 27294, 672 h, time 28 day
Summary of the method: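 Broth MIC in Sula semisynthetic medium, pH 6.5; 4-week incubation, with 21-day values […] where indicated. Drug-free inoculated bacteria served as growth control. MIC also expressed as drug content (µg/mL) = MIC (µM) × average SAL molar mass × number of SAL per conjugate / 1000.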

[7] = test system: Mycobacteroides abscessus; assay: Antimycobacterial activity against Mycobacterium abscessus ATCC 19977 assessed as reduction in bacterial growth after 7 days by serial dilution method; format: functional; details: ATCC 19977, 168 h, time 7 day
Summary of the method: (§3)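 MIC determined in Sula semisynthetic medium, pH 6.5, 1 week incubation. Growth inhibition confirmed by plating on Löwenstein-Jensen solid medium and counting CFU. Bacteria inoculated without drug served as growth control.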

[8] = test system: Mycobacterium tuberculosis; assay: Antimycobacterial activity against Mycobacterium tuberculosis H37Rv ATCC 27294 assessed as reduction in colony forming unit after 28 days by serial dilution method; format: functional, organism-based; details: time 28.0 day
Summary of the method: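 After the 4-week MIC incubation in Sula semisynthetic medium (pH 6.5), growth inhibition confirmed by plating on Löwenstein-Jensen solid medium and counting colony forming units.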

[9] = test system: Mycobacteroides abscessus; assay: Antimycobacterial activity against Mycobacterium abscessus ATCC 19977 assessed as reduction in colony forming unit after 7 days by serial dilution method; format: functional, organism-based; details: time 7.0 day; summary of the method: as §3
[10] = test system: Mycobacterium tuberculosis; assay: […] antimycobacterial activity against Mycobacterium tuberculosis H37Rv ATCC 27294 infected in human MONO-MAC-6 cells assessed as reduction in colony forming unit at 125 uM for 6 days by colony counting based analysis; format: functional, organism-based; details: time 6.0 day
Summary of the method: (§4)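 MonoMac6 monolayers infected with H37Rv, then treated with compound at 125 or 250 µM for 3 days. Treatment repeated with fresh compound solution for another 3 days. Intracellular bacteria quantified as CFU against untreated infected cells.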

[11] = test system: Mycobacterium tuberculosis; assay: […] antimycobacterial activity against Mycobacterium tuberculosis H37Rv ATCC 27294 infected in human MONO-MAC-6 cells assessed as reduction in colony forming unit at 250 uM for 6 days by colony counting based analysis; format: functional, organism-based; details: time 6.0 day; summary of the method: as §4
[12] = Retention time of the compound by RP-HPLC analysis; format: physicochemical
Summary of the method: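 Analytical RP-HPLC on a C18 column (5 μm, 100 Å, 4.6 × 150 mm). Eluent A 0.1% TFA in water, eluent B 0.1% TFA in acetonitrile-water 80:20. Gradient 0% B for 5 min, to 60% B at 15 min, to 100% B at 25 min. Flow 1 mL/min, detection at 220 nm.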

Row | Compound | IC50 [1] | IC50 [2] | selectivity ratio [3] | selectivity ratio [4] | Stability [5] | MIC [6] | MIC [7] | Activity [8] | Activity [9] | Activity [10] | Activity [11] | Retention_time [12]
1 | C/C(=N\OCC(=O)N[C@H](C(=O)N[C@@H](CCCCN)C(=O)N1CCC[C@H]1C(=O)N1CCC[C@H]1C(=O)N[C@@H](CCCNC(=N)N)C(=O)O)[C@@H](C)O)c1ccc(NC(=O)c2cc(Br)ccc2O)cc1 | > 200 µM | > 200 µM | > 9.9 | > 9.9 | Unstable | – | – | – | – | – | – | –
2 | C/C(=N\OCC(=O)N[C@H](C(=O)N[C@@H](CCCCN)C(=O)N1CCC[C@H]1C(=O)N[C@@H](CCCCN)C(=O)NCC(=O)N[C@H](C(=O)N[C@@H](CCCCN)C(=O)N1CCC[C@H]1C(=O)N[C@@H](CCCCN)C(=O)NCC(=O)N[C@H](C(=O)N[C@@H](CCCCN)C(=O)N1CCC[C@H]1C(=O)N[C@@H](CCCCN)C(=O)NCC(=O)N[C@H](C(=O)N[C@@H](CCCCN)C(=O)N1CCC[C@H]1C(=O)N[C@@H](CCCCN)C(=O)NCC(N)=O)[C@@H](C)O)[C@@H](C)O)[C@@H](C)O)[C@@H](C)O)c1ccc(NC(=O)c2cc(Cl)ccc2O)cc1 (X3-[X1]TKPKGTKPKGTKPKGTKPKG-NH2) | > 200 µM | > 200 µM | > 2.4 | > 2.4 | – | 83 µM (≈ 200 µg/mL) | 41.5 µM (≈ 99.9 µg/mL) | Active | Active | Active | Active | –
3 | C/C(=N\OCC(=O)NCC(=O)N[C@@H](Cc1ccccc1)C(=O)N[C@@H](CC(C)C)C(=O)NCC(=O)N[C@H](C(=O)N[C@@H](CCCCN)C(=O)N1CCC[C@H]1C(=O)N[C@@H](CCCCN)C(=O)NCC(N)=O)[C@@H](C)O)c1ccc(NC(=O)c2cc(Br)ccc2O)cc1 ({Benzoyl(5-Br-2-OH)}-[X1]GFLGTKPKG-NH2) | > 200 µM | 163 µM | > 6.5 | 5.3 | Unstable | 31 µM (≈ 40.1 µg/mL) | 155 µM (≈ 200 µg/mL) | Active | Active | Active | Active | –
4 | C/C(=N\OCC(=O)NCC(=O)N[C@@H](Cc1ccccc1)C(=O)N[C@@H](CC(C)C)C(=O)NCC(=O)N[C@H](C(=O)N[C@@H](CCCCN)C(=O)N1CCC[C@H]1C(=O)N[C@@H](CCCCN)C(=O)NCC(=O)O)[C@@H](C)O)c1ccc(NC(=O)c2cc(Br)ccc2O)cc1 ({Benzoyl(5-Br-2-OH)}-[X1]GFLGTKPKG-OH) | > 200 µM | 58 µM | > 4.3 | 1.3 | – | 46.4 µM (≈ 60 µg/mL) | 155 µM (≈ 200 µg/mL) | Active | Active | inactive | Active | –
5 | CCCC(=O)NCCCC[C@H](NC(=O)[C@@H]1CCCN1C(=O)[C@H](CCCCN)NC(=O)[C@@H](NC(=O)CO/N=C(\C)c1ccc(NC(=O)c2cc(Br)ccc2O)cc1)[C@@H](C)O)C(=O)NCC(=O)N[C@H](C(=O)N[C@@H](CCCCN)C(=O)N1CCC[C@H]1C(=O)N[C@@H](CCCCN)C(=O)NCC(=O)N[C@H](C(=O)N[C@@H](CCCCN)C(=O)N1CCC[C@H]1C(=O)N[C@@H](CCCCN)C(=O)NCC(=O)N[C@H](C(=O)N[C@@H](CCCCN)C(=O)N1CCC[C@H]1C(=O)N[C@@H](CCCCN)C(=O)NCC(N)=O)[C@@H](C)O)[C@@H](C)O)[C@@H](C)O ({Benzoyl(5-Br-2-OH)}-[X1]TKPK(Butyryl)GTKPKGTKPKGTKPKG-NH2) | > 200 µM | 81.6 µM | > 3.2 | 1.3 | – | 63.4 µM (≈ 160 µg/mL) | 79.3 µM (≈ 200 µg/mL) | Active | Active | Active | Active | 14.7 min
6 | C/C(=N\OCC(=O)NCCCC[C@H](NC(=O)[C@@H]1CCCN1C(=O)[C@H](CCCCN)NC(=O)[C@@H](NC(=O)CO/N=C(\C)c1ccc(NC(=O)c2cc(Br)ccc2O)cc1)[C@@H](C)O)C(=O)NCC(=O)N[C@H](C(=O)N[C@@H](CCCCN)C(=O)N1CCC[C@H]1C(=O)N[C@@H](CCCCN)C(=O)NCC(=O)N[C@H](C(=O)N[C@@H](CCCCN)C(=O)N1CCC[C@H]1C(=O)N[C@@H](CCCCN)C(=O)NCC(=O)N[C@H](C(=O)N[C@@H](CCCCN)C(=O)N1CCC[C@H]1C(=O)N[C@@H](CCCCN)C(=O)NCC(N)=O)[C@@H](C)O)[C@@H](C)O)[C@@H](C)O)c1ccc(NC(=O)c2cc(Br)ccc2O)cc1 ({Benzoyl(5-Br-2-OH)}-[X1]TKPK(X2)GTKPKGTKPKGTKPKG-NH2) | 39.1 µM | 79.7 µM | 0.9 | 1.9 | Unstable | 42.2 µM (≈ 120 µg/mL) | 70.4 µM (≈ 200 µg/mL) | Active | Active | inactive | Active | 16.3 min
7 | C/C(=N\OCC(=O)N[C@H](C(=O)N[C@@H](CCCCN)C(=O)N1CCC[C@H]1C(=O)N[C@@H](CCCCN)C(=O)NCC(=O)O)[C@@H](C)O)c1ccc(NC(=O)c2cc(Br)ccc2O)cc1 ({Benzoyl(5-Br-2-OH)}-[X1]TKPKG-OH) | > 200 µM | 191 µM | > 3.1 | 2.9 | Unstable | 65.3 µM (≈ 60 µg/mL) | 218 µM (≈ 200 µg/mL) | Active | Active | Active | Active | –
8 | C/C(=N\OCC(=O)N[C@H](C(=O)N[C@@H](CCCCN)C(=O)N1CCC[C@H]1C(=O)N[C@@H](CCCCN)C(=O)NCC(=O)N[C@H](C(=O)N[C@@H](CCCCN)C(=O)N1CCC[C@H]1C(=O)N[C@@H](CCCCN)C(=O)NCC(N)=O)[C@@H](C)O)[C@@H](C)O)c1ccc(NC(=O)c2cc(Br)ccc2O)cc1 ({Benzoyl(5-Br-2-OH)}-[X1]TKPKGTKPKG-NH2) | > 200 µM | > 200 µM | > 1.1 | > 1.1 | Unstable | 175 µM (≈ 250 µg/mL) | 56 µM (≈ 80.1 µg/mL) | Active | Active | Active | Active | 14.9 min
9 | C/C(=N\OCC(=O)N[C@H](C(=O)N[C@@H](CCCCN)C(=O)N1CCC[C@H]1C(=O)N[C@@H](CCCNC(=N)N)C(=O)O)[C@@H](C)O)c1ccc(NC(=O)c2cc(Br)ccc2O)cc1 ({Benzoyl(5-Br-2-OH)}-[X1]TKPR-OH) | > 200 µM | > 200 µM | > 4.4 | > 4.4 | Unstable | 45 µM (≈ 40 µg/mL) | 225 µM (≈ 200 µg/mL) | Active | Active | Active | Active | –
